Calls of active or inactive are those of the source. No cut-off for these calls is given here.
What was measured:
L02 = assay: Cytotoxicity against human L02 cells assessed as reduction in cell viability measured upto 72 hrs by MTT assay; format: cell-based; conditions: l02, 72 h
HepG2 [1] = assay: Cytotoxicity against human HepG2 cells assessed as reduction in cell viability measured upto 72 hrs by MTT assay; format: functional, cell-based; conditions: for IC50: HepG2, 72 h
In short: (§1)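 HCC cells plated at 2.5 × 10^4/mL in triplicate and exposed to a range of compound concentrations. Proliferation was read by MTT at 24, 48 and 72 h.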

HepG2 [2] = assay: Induction of apoptosis in human HepG2 cells assessed as upregulation of Bcl-2 expression measured upto 48 hrs by Western blot analysis; format: functional, cell-based; conditions: time hrs <=48, in the assay text read “downregulation” for “upregulation”, TDE = time-dependent effect
In short: (§2)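 HepG2 cells were exposed to compound and harvested at 0, 12, 18, 24 and 48 h. Bcl-2 and Bcl-xL levels were detected by western blot, with β-actin as loading control.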

HepG2 [3] = assay: Induction of apoptosis in human HepG2 cells assessed as decrease in full length PARP measured upto 48 hrs by Western blot analysis; format: functional, cell-based; conditions: time hrs <=48, TDE = time-dependent effect
In short: (§3)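 Lysates of compound-treated HepG2 cells were immunoblotted for procaspase-3, PARP, survivin and cyclin D1. Full-length PARP is 116 kDa; cleavage yields 85 and 24 kDa fragments.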

MDA-MB-231 [4] = assay: Induction of apoptosis in human MBA-MB-231 cells assessed as upregulation of Bcl-2 expression measured upto 48 hrs by Western blot analysis; format: functional, cell-based; conditions: time hrs <=48, TDE = time-dependent effect, in the assay text read “downregulation” for “upregulation”
In short: (§4)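 Bcl-2 and Bcl-xL levels in MDA-MB-231 cells after compound treatment were assessed by western blot, with β-actin as loading control.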

HepG2 [5] = assay: Induction of apoptosis in human HepG2 cells assessed as increase in pro-caspase 3 activation measured upto 48 hrs by Western blot analysis; format: functional, cell-based; conditions: time hrs <=48, TDE = time-dependent effect; in short: as §3
HepG2 [6] = assay: Induction of cell cycle arrest in human HepG2 cells assessed as increase in accumulation of SubG1 phase incubated for 48 hrs by propidium iodide staining based flow cytometry analysis; format: functional; conditions: dose 10-40 µM
In short: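 HepG2 cells were treated at 0, 10, 20 and 40 µM for 48 h, then ethanol-fixed and stained with propidium iodide. Cell cycle distribution, including the subG1 fraction, was analysed by flow cytometry.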

HepG2 [7] = assay: Induction of apoptosis in human HepG2 cells assessed as decrease in cyclin-D1 measured upto 48 hrs by Western blot analysis; format: functional, cell-based; conditions: time hrs <=48; in short: as §3
MDA-MB-231 [8] = assay: Induction of apoptosis in human MBA-MB-231 cells assessed as upregulation of Bcl-xl expression measured upto 48 hrs by Western blot analysis; format: functional, cell-based; conditions: time hrs <=48, in the assay text read “downregulation” for “upregulation”; in short: as §4
HepG2 [9] = assay: Induction of apoptosis in human HepG2 cells assessed as increase in PARP cleavage measured upto 48 hrs by Western blot analysis; format: functional, cell-based; conditions: time hrs <=48, TDE = time-dependent effect; in short: as §3
HepG2 [10] = assay: Induction of apoptosis in human HepG2 cells assessed as decrease in survivin measured upto 48 hrs by Western blot analysis; format: functional, cell-based; conditions: time hrs <=48; in short: as §3
HepG2 [11] = assay: Induction of apoptosis in human HepG2 cells assessed as upregulation of Bcl-xl expression measured upto 48 hrs by Western blot analysis; format: functional, cell-based; conditions: time hrs <=48, in the assay text read “downregulation” for “upregulation”, TDE = time-dependent effect; in short: as §2
HepG2 [12] = assay: Antiproliferative activity in human HepG2 cells transfected with Bcl2 siRNA assessed as reduction in cell growth at 10 to 50 uM incubated for 24 hrs by MTT assay; format: functional, cell-based; conditions: dose 10-50 µM
In short: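 HepG2 cells were transfected with Bcl-2 siRNA, with control siRNA-transfected cells as the comparator. Cells were then exposed to graded compound doses, and proliferation was measured by MTT.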

Huh-7 = assay: Cytotoxicity against human HuH-7 cells assessed as reduction in cell viability measured upto 72 hrs by MTT assay; format: functional, cell-based; conditions: dose 10-50 µM, time hrs <=72; in short: as §1
Hep 3B2 = assay: Cytotoxicity against human Hep3B cells assessed as reduction in cell viability measured upto 72 hrs by MTT assay; format: functional, cell-based; conditions: dose 10-50 µM, time hrs <=72; in short: as §1

Compound	Activity (L02)	IC50 (HepG2 [1]) [µM]	other results
COc1ccc(-c2ccccc2Cl)cc1C12CC3CC(CC(C3)C1)C2	Toxic	21.9	
COc1ccc(-c2ccccc2F)cc1C12CC3CC(CC(C3)C1)C2	Non-Toxic	> 50	
COc1ccc(-c2ccc(C(F)(F)F)cc2)cc1C12CC3CC(CC(C3)C1)C2	Non-Toxic	> 50	
COc1ccc(-c2ccccc2)cc1C12CC3CC(CC(C3)C1)C2	Non-Toxic	> 50	
COc1ccc(-c2cccc3ccccc23)cc1C12CC3CC(CC(C3)C1)C2	Non-Toxic	46.2	
COc1ccc(-c2cccc(O)c2)cc1C12CC3CC(CC(C3)C1)C2	Non-Toxic	26.1	Activity (HepG2 [2]): Tde; Activity (HepG2 [3]): Tde; Activity (MDA-MB-231 [4]): Tde; Activity (HepG2 [5]): Tde; Activity (HepG2 [6]): Dose-dependent effect; Activity (HepG2 [7]): Active; Activity (MDA-MB-231 [8]): Active; Activity (HepG2 [9]): Tde; Activity (HepG2 [10]): Active; Activity (HepG2 [11]): Tde; inhibition (HepG2 [12]): inactive
COc1ccc(C2=Cc3ccccc3C2)cc1C12CC3CC(CC(C3)C1)C2	Toxic	6.9	
COc1ccc(-c2ccccc2C)cc1C12CC3CC(CC(C3)C1)C2	Non-Toxic	49.1	
COc1ccc(-c2ccc(Cl)c(C(F)(F)F)c2)cc1C12CC3CC(CC(C3)C1)C2	Non-Toxic	> 50	
COc1ccc(-c2c(F)cc(F)c(OC)c2F)cc1C12CC3CC(CC(C3)C1)C2	Non-Toxic	> 50	
COc1ccc(-c2ccccc2C#N)cc1C12CC3CC(CC(C3)C1)C2	Non-Toxic	> 50	
COc1cccc(-c2ccc(OC)c(C34CC5CC(CC(C5)C3)C4)c2)c1	Non-Toxic	> 50	
COc1ccc(-c2cccc(Cl)c2)cc1C12CC3CC(CC(C3)C1)C2	Non-Toxic		
CC1(C)CCC(c2ccc(Cl)cc2)=C(CN2CCN(c3ccc(C(=O)NS(=O)(=O)c4ccc(N[C@H](CCN5CCOCC5)CSc5ccccc5)c(S(=O)(=O)C(F)(F)F)c4)cc3)CC2)C1			Activity (Huh-7): Dose-dependent effect; Activity (HepG2 [1]; time hrs <=72): Dose-dependent effect; Activity (Hep 3B2): Dose-dependent effect
COc1ccc(-c2ccc(C(=O)N3CCCCC3)cc2)cc1C12CC3CC(CC(C3)C1)C2	Non-Toxic	> 50	

From ChEMBL document CHEMBL4715695, “Adamantyl-tethered-biphenylic compounds induce apoptosis in cancer cells by targeting Bcl homologs” (Bioorg Med Chem Lett, 2016)
